The source made the active and inactive calls. The rule behind the calls is not given here.
Assays:
[1] = test system: HaCaT; assay: Cytotoxicity against human HaCaT cells at 100 ug/ml incubated for 24 hrs by LDH release assay; assay type: cell-based
Method in brief: (§1)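 HaCaT keratinocytes were grown in RPMI-1640 with 10% FBS and Nu-serum and seeded to a monolayer over 24 h. Compound was applied for 24 h at 37 °C in 5% CO2, and LDH in the supernatant was measured. Medium alone gave the baseline and 0.1% Triton X-100 gave total lysis. Duplicates; mean ± SE.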

[2] = test system: Acanthamoeba castellanii; assay: Antiamoebic activity against Acanthamoeba castellanii T4 genotype ATCC 50492 trophozites assessed as reduction in viable cells at 50 ug/ml incubated for 24 hrs by trypan blue staining based hemocytometric method relative to control; assay type: functional; details: T4 genotype ATCC 50492, 24 h
Method in brief: (§2)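 Trophozoites from PYG cultures at 30 °C were detached on ice and resuspended in PBS. They were exposed at 5×10^5 per well in RPMI-1640 at 30 °C for 24 h, stained with 0.1% Trypan blue for 5 min, and unstained cells were counted by hemocytometer. Untreated cells were the negative control and chlorhexidine the positive control. Significance was tested against methanol solvent. Duplicates; mean ± SE.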

[3] = test system: Acanthamoeba castellanii; assay: Inhibition of Acanthamoeba castellanii T4 genotype ATCC 50492 excystation at 100 ug/ml incubated with pre-formed cysts for 72 hrs by hemocytometric method; assay type: functional, organism-based
Method in brief: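 Cysts were formed by plating 1×10^6 trophozoites on 1.5% non-nutrient agar at 30 °C for up to 2 weeks, then scraped into PBS. 1×10^5 cysts were incubated with compound in PYG at 30 °C for 72 h, and emerging trophozoites were counted by hemocytometer. Duplicates; mean ± SE; two-tailed two-sample t-test.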

[4] = test system: Acanthamoeba castellanii; assay: (§3) Antiamoebic activity against Acanthamoeba castellanii T4 genotype ATCC 50492 infected in human HaCaT cells assessed as reduction in amoeba-induced host cell cytopathogenicity at 100 ug/ml preincubated with amoeba for 2 hrs followed by incubation of suspension with host cell for 24 hrs by LDH release assay; assay type: functional, organism-based
Method in brief: (§4)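 Amoebae were pretreated with compound for 2 h at 30 °C, pelleted at 3000g for 5 min, and resuspended in fresh RPMI-1640 to remove compound. They were then added to HaCaT monolayers for 24 h at 37 °C in 5% CO2. Supernatant LDH was read at 492 nm. % cytotoxicity was calculated against untreated and 0.1% Triton X-100 lysed cells. Duplicates; mean ± SE.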

[5] = test system: Acanthamoeba castellanii; assay: Antiamoebic activity against Acanthamoeba castellanii T4 genotype ATCC 50492 trophozites assessed as reduction in viable cells at 100 ug/ml incubated for 24 hrs by trypan blue staining based hemocytometric method relative to control; assay type: functional; details: T4 genotype ATCC 50492, 24 h; method in brief: as §2
[6] = test system: Acanthamoeba castellanii; assay: Inhibition of Acanthamoeba castellanii T4 genotype ATCC 50492 trophozites encystation at 100 ug/ml incubated for 72 hrs by hemocytometric method; assay type: functional, organism-based
Method in brief: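 5×10^5 trophozoites in PBS were pretreated with compound for 15 min at room temperature. They were then transferred into encystation medium (50 mM MgCl2, 10% glucose) at 30 °C for 72 h. Trophozoites were lysed with 0.25% SDS for 10 min, and SDS-resistant cysts were counted by hemocytometer. Duplicates; mean ± SE; two-tailed t-test.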

[7] = test system: Acanthamoeba castellanii; assay: Antiamoebic activity against Acanthamoeba castellanii T4 genotype ATCC 50492 trophozites assessed as reduction in viable cells at 100 ug/ml incubated for 24 hrs by trypan blue staining based hemocytometric method; assay type: functional, organism-based; method in brief: as §2
[8] = test system: Acanthamoeba castellanii; assay: as §3, with “assay relative to control” for “assay”; assay type: functional; details: T4 genotype ATCC 50492, HaCaT; method in brief: as §4
[9] = test system: Acanthamoeba castellanii; assay: Antiamoebic activity against Acanthamoeba castellanii T4 genotype ATCC 50492 assessed as increase in pore formation at 100 ug/ml incubated for 2 hrs by FE-SEM analysis; assay type: functional, organism-based
Method in brief: (§5)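 Trophozoites were treated with compound, then fixed on glass coverslips in 2.5% glutaraldehyde in PBS at 4 °C for 2 h. Samples were dehydrated through 50–100% ethanol, air-dried and sputter-coated with platinum. Surface morphology was imaged by FESEM at several scales, with untreated amoebae for comparison.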

[10] = test system: Acanthamoeba castellanii; assay: Antiamoebic activity against Acanthamoeba castellanii T4 genotype ATCC 50492 assessed as increase in surface disintegration at 100 ug/ml incubated for 2 hrs by FE-SEM analysis; assay type: functional, organism-based; method in brief: as §5
[11] = test system: HaCaT; assay: Cytotoxicity against human HaCaT cells at 100 ug/ml incubated for 24 hrs by LDH release assay relative to control; assay type: cell-based; method in brief: as §1

SMILES	Activity [1]	inhibition at 50 µg/mL [2] [%]	inhibition [3]	inhibition [4]	inhibition at 100 µg/mL [5] [%]	inhibition [6]	inhibition [7]	inhibition at 100 µg/mL [8] [%]	Activity [9]	Activity [10]	Activity [11] [%]
CSc1cccc(-n2cnc3c(C)cccc3c2=O)c1	Non-Toxic	> 50	Active	Active	> 50	–	–	–	–	–	–
COc1ccc(-n2cnc3c(C)cccc3c2=O)cc1	Non-Toxic	> 50	Active	Active	> 50	–	–	–	–	–	–
Cc1cccc2c(=O)n(-c3ccc(F)cc3F)cnc12	Non-Toxic	> 50	Active	Active	> 50	Active	–	–	–	–	–
N=C(NCCCCCCNC(=N)NC(=N)Nc1ccc(Cl)cc1)NC(=N)Nc1ccc(Cl)cc1	–	–	Active	–	–	–	–	–	–	–	–
Cc1cc(C)cc(-n2cnc3c(C)cccc3c2=O)c1	Non-Toxic	–	Active	Active	–	–	inactive	–	–	–	–
Cc1cccc2c(=O)n(-c3ccc(F)cc3)cnc12	Non-Toxic	> 60	Active	–	> 80	–	–	100	Active	Active	–
Cc1ccccc1-n1cnc2c(C)cccc2c1=O	Non-Toxic	> 50	Active	–	> 50	Active	–	100	–	–	–
COc1ccc(OC)c(-n2cnc3c(C)cccc3c2=O)c1	Non-Toxic	> 50	Active	Active	> 50	–	–	–	–	–	–
Cc1cccc2c(=O)n(-c3ccc(Br)cc3)cnc12	Non-Toxic	> 50	Active	Active	> 50	–	–	–	–	–	–
Cc1cccc2c(=O)n(-c3cccc(F)c3)cnc12	Non-Toxic	> 50	Active	Active	> 80	–	–	–	–	–	–
Cc1cccc2c(=O)n(-c3ccccc3I)cnc12	–	> 60	Active	–	> 80	Active	–	100	–	–	8
Cc1ccc(-n2cnc3c(C)cccc3c2=O)cc1	Non-Toxic	> 50	Active	Active	> 50	–	–	–	Active	Active	–
Cc1cccc2c(=O)n(-c3ccc(Cl)cc3)cnc12	Non-Toxic	> 50	Active	Active	> 50	–	–	–	–	–	–
Cc1cccc2c(=O)n(-c3ccc(I)cc3)cnc12	Non-Toxic	> 60	Active	–	> 50	–	–	100	–	–	–
Cc1cccc2c(=O)n(-c3cccc(Br)c3)cnc12	–	> 50	Active	Active	> 50	–	–	–	–	–	11
Cc1cccc2c(=O)n(-c3cccc(Cl)c3)cnc12	Non-Toxic	> 50	Active	Active	> 50	–	–	–	–	–	–

Reference: ChEMBL document CHEMBL4359881, “Novel antiacanthamoebic compounds belonging to quinazolinones” (Eur J Med Chem, 2019)
